# How the values were obtained:
# [1] = target: T1, Prostaglandin E2 receptor EP1 subtype (Homo sapiens, UniProt P34995); assay: Displacement of [3H]PGE2 from human EP1 receptor expressed in CHOK1 cells; format: cell-based, CHO-K1
# T1 sequence (P34995 whole entry): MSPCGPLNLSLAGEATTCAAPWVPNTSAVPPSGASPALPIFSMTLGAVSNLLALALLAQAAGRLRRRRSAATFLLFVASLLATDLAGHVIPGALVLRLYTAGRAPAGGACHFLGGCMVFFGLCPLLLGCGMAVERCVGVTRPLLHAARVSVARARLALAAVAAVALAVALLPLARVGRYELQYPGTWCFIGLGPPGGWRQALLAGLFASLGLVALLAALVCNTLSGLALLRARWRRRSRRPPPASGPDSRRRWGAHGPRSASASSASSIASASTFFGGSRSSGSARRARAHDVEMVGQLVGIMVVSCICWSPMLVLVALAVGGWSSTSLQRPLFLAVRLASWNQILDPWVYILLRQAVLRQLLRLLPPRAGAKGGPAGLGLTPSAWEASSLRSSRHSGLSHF
# Outline: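 Membranes from CHO-K1 cells stably transfected with human EP1 cDNA were incubated with competing compound and [3H]-PGE2 (3 nM final) for 30 min at 30 °C. Bound radioactivity was counted by liquid scintillation. Values are means of at least three experiments.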
# [2] = target: T1, Prostaglandin E2 receptor EP1 subtype; assay: Antagonist activity against human EP1 receptor expressed in CHOK1 cells assessed as inhibition of PGE2-induced intracellular calcium mobilization by FLIPR assay; format: functional, cell-based, CHO-K1
# Liver [3] = assay: Metabolic stability assessed as intrinsic clearance in rat liver microsome; format: ADME; conditions: microsomes
# Outline: (§1)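 Intrinsic clearance was measured in liver microsomes and expressed as mL/min/g liver. Values come from a single experiment.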
# Liver [4] = assay: Metabolic stability assessed as intrinsic clearance in human liver microsome; format: ADME; conditions: microsomes; outline: as §1
# Rattus norvegicus [5] = assay: Inhibition of complete Freund's adjuvant-induced hypersensitivity in orally dosed rat; format: functional; conditions: po
# Outline: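 Rats with CFA-induced inflammatory hypersensitivity were dosed orally, seven per dose group, with celecoxib 10 mg/kg po as comparator. Readout was taken 1 h after dosing. ED50 was calculated from the dose-response, and significance was reported at p < 0.05, 0.01 and 0.001.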
# Rattus norvegicus [6] = assay: Drug level in complete Freund's adjuvant-induced hypersensitivity rat blood at 1 mg/kg, po; format: ADME, organism-based; design: dose 1 mg/kg, route oral; conditions: in vivo, read-out: Drug uptake
# Outline: (§2)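 Blood was sampled from the rats in the CFA hypersensitivity efficacy study, seven per dose group, and analysed by bioanalysis. Rats were dosed orally at 1, 3 and 10 mg/kg.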
# Rattus norvegicus [7] = assay: Drug level in complete Freund's adjuvant-induced hypersensitivity rat blood at 3 mg/kg, po; format: ADME, organism-based; design: dose 3 mg/kg, route oral; conditions: in vivo, read-out: Drug uptake; outline: as §2
# Rattus norvegicus [8] = assay: Drug level in complete Freund's adjuvant-induced hypersensitivity rat blood at 10 mg/kg, po; format: ADME, organism-based; design: dose 10 mg/kg, route oral; conditions: in vivo, read-out: Drug uptake; outline: as §2
# [9] = Ratio of drug level in brain to blood in complete Freund's adjuvant-induced hypersensitivity rat; format: ADME, tissue-based
# [10] = target: T2, Prostaglandin E2 receptor EP3 subtype (Homo sapiens, UniProt P43115); assay: Antagonist activity against EP3 receptor by FLIPR assay; format: functional
# T2 sequence (P43115 whole entry): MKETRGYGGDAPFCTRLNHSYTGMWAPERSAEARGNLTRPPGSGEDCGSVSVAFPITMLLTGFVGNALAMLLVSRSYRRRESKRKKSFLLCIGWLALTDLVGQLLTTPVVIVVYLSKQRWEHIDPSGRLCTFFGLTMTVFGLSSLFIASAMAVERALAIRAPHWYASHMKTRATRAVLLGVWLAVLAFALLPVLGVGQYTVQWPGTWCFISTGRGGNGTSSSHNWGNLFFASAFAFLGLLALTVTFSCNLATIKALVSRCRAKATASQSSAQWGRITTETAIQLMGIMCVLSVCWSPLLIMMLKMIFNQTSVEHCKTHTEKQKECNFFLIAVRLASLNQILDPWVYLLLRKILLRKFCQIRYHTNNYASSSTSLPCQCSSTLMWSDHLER
# Thromboxane A2 receptor = target: T3, Thromboxane A2 receptor (Homo sapiens, UniProt P21731); assay: Antagonist activity against TP receptor by FLIPR assay; format: functional
# T3 sequence (P21731 whole entry): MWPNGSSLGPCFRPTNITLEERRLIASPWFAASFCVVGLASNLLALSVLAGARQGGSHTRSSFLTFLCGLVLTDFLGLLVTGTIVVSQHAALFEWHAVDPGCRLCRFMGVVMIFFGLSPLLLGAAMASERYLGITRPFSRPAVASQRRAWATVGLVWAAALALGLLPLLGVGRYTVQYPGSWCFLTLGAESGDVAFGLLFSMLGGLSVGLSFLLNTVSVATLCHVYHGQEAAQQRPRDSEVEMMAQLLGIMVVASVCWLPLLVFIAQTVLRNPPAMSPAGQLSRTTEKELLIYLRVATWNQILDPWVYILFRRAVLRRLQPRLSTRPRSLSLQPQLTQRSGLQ
smiles,measurement,setting,value
CC(C)Cc1cn(-c2cccc(C(=O)[O-])n2)c2cc(Cl)ccc12.[Na+],IC50,[1]; read-out: Log IC50 (converted),63.1 nM
same,Ki,[2]; read-out: Log Ki (converted),20 nM
same,CL,Liver [3],4.3 mL/min/g
same,CL,Liver [4],3.6 mL/min/g
same,ED50,Rattus norvegicus [5],2.17 mg/kg
same,concentration,Rattus norvegicus [6],440 nM
same,concentration,Rattus norvegicus [7],1230 nM
same,concentration,Rattus norvegicus [8],6040 nM
same,Kp,[9],0.05
same,Ki,[10],794 nM
CC(C)(C)Cc1cn(-c2nc(C(=O)[O-])cs2)c2cc(Cl)ccc12.[Na+],IC50,[1]; read-out: Log IC50 (converted),31.6 nM
same,CL,Liver [3],1.9 mL/min/g
same,CL,Liver [4],2.7 mL/min/g
CN(C)C(=O)c1cn(-c2nc(C(=O)O)cs2)c2cc(Cl)ccc12,IC50,[1]; read-out: Log IC50 (converted),1000 nM
CC(C)Cc1cn(CC(=O)O)c2cc(Cl)ccc12,IC50,[1]; read-out: Log IC50 (converted),> 1000 nM
CC(C)(C)CCc1cn(-c2nc(C(=O)[O-])cs2)c2cc(Cl)ccc12.[Na+],IC50,[1]; read-out: Log IC50 (converted),6.31 nM
same,Ki,[2]; read-out: Log Ki (converted),3.98 nM
same,CL,Liver [3],1.3 mL/min/g
same,CL,Liver [4],2.1 mL/min/g
same,Ki,[10],398 nM
same,Ki,Thromboxane A2 receptor,79.4 nM
CCCc1cn(-c2nc(C(=O)[O-])cs2)c2cc(Cl)ccc12.[Na+],IC50,[1]; read-out: Log IC50 (converted),31.6 nM
same,CL,Liver [3],11 mL/min/g
same,CL,Liver [4],1.3 mL/min/g
CN(C)CCc1cn(-c2nc(C(=O)O)cs2)c2cc(Cl)ccc12,IC50,[1]; read-out: Log IC50 (converted),> 1000 nM
CC(C)Cc1cn(-c2cccc(C(=O)O)c2)c2cc(Cl)ccc12,IC50,[1]; read-out: Log IC50 (converted),631 nM
CC(C)Cc1cn(-c2ccccc2C(=O)O)c2cc(Cl)ccc12,IC50,[1]; read-out: Log IC50 (converted),> 1000 nM
CC(C)Cc1cn(-c2nc(C(=O)O)cs2)c2ccc(Cl)cc12,IC50,[1]; read-out: Log IC50 (converted),39.8 nM
O=C(O)c1csc(-n2cc(CC(F)(F)F)c3ccc(Cl)cc32)n1,IC50,[1]; read-out: Log IC50 (converted),251 nM
CC(C)Cc1cn(-c2nc(C(=O)O)cs2)c2cc(Br)ccc12,IC50,[1]; read-out: Log IC50 (converted),3.98 nM
same,Ki,[2]; read-out: Log Ki (converted),0.2 nM
same,Ki,[10],398 nM
same,Ki,Thromboxane A2 receptor,50.1 nM
CC(C)Cc1cn(-c2nc(C(=O)O)cs2)c2cc(F)ccc12,IC50,[1]; read-out: Log IC50 (converted),39.8 nM
CN(C)Cc1cn(-c2nc(C(=O)O)cs2)c2cc(Cl)ccc12,IC50,[1]; read-out: Log IC50 (converted),> 1000 nM
CC(C)Cc1cn(-c2nc(CC(=O)O)cs2)c2cc(Cl)ccc12,IC50,[1]; read-out: Log IC50 (converted),158 nM
CC(C)Cc1cn(-c2nc(C(=O)[O-])cs2)c2cc(Cl)ccc12.[Na+],IC50,[1]; read-out: IC50,6.3 nM
same,Ki,[2]; read-out: Ki,0.5 nM
same,CL,Liver [3],12 mL/min/g
same,CL,Liver [4],2.2 mL/min/g
same,Ki,[10],316 nM
same,Ki,Thromboxane A2 receptor,31.6 nM
O=C(O)c1csc(-n2ccc3ccc(Cl)cc32)n1,IC50,[1]; read-out: Log IC50 (converted),> 1000 nM
CC(C)Cc1cn(-c2ncc(C(=O)O)s2)c2cc(Cl)ccc12,IC50,[1]; read-out: Log IC50 (converted),100 nM
CC(C)Cc1cn(-c2nc(C(=O)O)cs2)c2ccccc12,IC50,[1]; read-out: Log IC50 (converted),158 nM
same,Ki,[2]; read-out: Log Ki (converted),12.6 nM
CC(C)Cc1cn(-c2nc(C(=O)O)co2)c2cc(Cl)ccc12,IC50,[1]; read-out: Log IC50 (converted),7.94 nM
same,Ki,[2]; read-out: Log Ki (converted),1 nM
CC(C)Cc1cn(-c2nc(C(=O)O)cs2)c2cc(C(F)(F)F)ccc12,IC50,[1]; read-out: Log IC50 (converted),12.6 nM
same,Ki,[2]; read-out: Log Ki (converted),0.0631 nM
same,Ki,[10],501 nM
CC(C)Cc1cn(-c2ccc(C(=O)O)s2)c2cc(Cl)ccc12,IC50,[1]; read-out: Log IC50 (converted),50.1 nM
Cc1ccc2c(CC(C)C)cn(-c3nc(C(=O)O)cs3)c2c1,IC50,[1]; read-out: Log IC50 (converted),10 nM
Cc1c(CC(C)C)c2ccc(Cl)cc2n1-c1nc(C(=O)O)cs1,IC50,[1]; read-out: Log IC50 (converted),39.8 nM
CC(C)Cc1cn(-c2ccc(C(=O)[O-])o2)c2cc(Cl)ccc12.[Na+],IC50,[1]; read-out: Log IC50 (converted),25.1 nM
same,Ki,[2]; read-out: Log Ki (converted),1.26 nM
same,CL,Liver [3],35 mL/min/g
same,CL,Liver [4],5.4 mL/min/g
same,Ki,[10],501 nM
same,Ki,Thromboxane A2 receptor,398 nM
CC(C)c1cn(-c2nc(C(=O)O)cs2)c2cc(Cl)ccc12,IC50,[1]; read-out: Log IC50 (converted),39.8 nM
CC(C)Cc1cn(Cc2nc(C(=O)O)cs2)c2cc(Cl)ccc12,IC50,[1]; read-out: Log IC50 (converted),6.31 nM
CCc1cn(-c2nc(C(=O)O)cs2)c2cc(Cl)ccc12,IC50,[1]; read-out: Log IC50 (converted),126 nM
CC(C)C(=O)c1cn(-c2nc(C(=O)O)cs2)c2cc(Cl)ccc12,IC50,[1]; read-out: Log IC50 (converted),100 nM
O=C(O)c1csc(-n2cc(Cc3ccccc3)c3ccc(Cl)cc32)n1,IC50,[1]; read-out: Log IC50 (converted),158 nM
same,Ki,[2]; read-out: Log Ki (converted),63.1 nM

# Reference: ChEMBL document CHEMBL1144841, “Discovery of a novel indole series of EP1 receptor antagonists by scaffold hopping” (Bioorg Med Chem Lett, 2008)
